Test results: publication PMC4050191 (FEBS Open Bio, 2014)
Read-outs that look alike come from different tables or passages of the source. Blank lines part the entries; values can stand above or below the substance they belong to.

Assays:
[1] = test system: HsCen1 (full-length human centrin 1); assay: ITC, peptide binding to full-length HsCen1; settings: centrin 1; +Ca2+ versus EDTA
How it was run: (§1)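 Recombinant human centrin (full-length or C-terminal domain; Asp variants made by double-PCR mutagenesis) was expressed in E. coli BL21(DE3), heat-treated at 63 °C, then purified by ion-exchange, phenyl and gel-filtration chromatography. ITC at 30 °C: 10 μM centrin titrated with 100 μM N-acetylated, C-amidated peptide in 50 mM MOPS, 100 mM NaCl, pH 7.5, plus 1 mM CaCl₂ or 2 mM EDTA. Dilution heats subtracted; data fitted for n, Ka and ΔH.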

[2] = test system: HsC1P (human centrin 1 phosphorylated by CK2 at T138); assay: ITC, peptide binding to CK2-phosphorylated HsCen1; settings: EDTA / absence of Ca2+; phosphorylated versus unphosphorylated centrin 1
[3] = test system: HsCen1-T138D (phosphomimetic human centrin 1); assay: ITC, peptide binding to HsCen1-T138D; settings: EDTA; HsCen1-T138D versus HsCen1
C-HsCen1-T138D = assay: ITC, peptide binding to C-HsCen1-T138D; parameters: species or system human; settings: EDTA; C-HsCen1-T138D versus C-HsCen1
How it was run: as §1

C-HsCen2-T138D = assay: ITC, peptide binding to C-HsCen2 T138D; parameters: species or system human; settings: versus C-HsCen2 wild type
How it was run: as §1

C-HsCen2-S158D = assay: ITC, peptide binding to C-HsCen2 S158D; parameters: species or system human; settings: absence of Ca2+; versus C-HsCen2 wild type
How it was run: as §1

C-HsCen2 T138D-S158D = assay: ITC, peptide binding to C-HsCen2 T138D-S158D; parameters: species or system human; settings: versus C-HsCen2 wild type
How it was run: as §1

[4] = target: C-terminal domain of human centrin 1 T138D (human); assay: ITC
[5] = target: C-terminal domain of human centrin 1 T138E (human); assay: ITC
[6] = target: C-terminal domain of human centrin 1 T138D (human); assay: ITC; remark: listed apart in the source
[7] = target: C-terminal domain of human centrin 1 T138E (human); assay: ITC; remark: listed apart in the source
C-HsCen1-T138E = assay: ITC, peptide binding to C-HsCen1-T138E; parameters: species or system human; settings: C-HsCen1-T138E versus C-HsCen1; +Ca2+ (Fig. S3)
How it was run: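 Binding measured by ITC at 30 °C. Cell contained E. coli-expressed, heat-treated, chromatographically purified centrin at 10 μM. N-acetylated, C-amidated target peptide at 100 μM was injected in 8–10 μL steps. Buffer was 50 mM MOPS, 100 mM NaCl, pH 7.5 with 1 mM CaCl₂. The first 2 μL injection was discarded. Baseline-corrected integrated heats were fitted for n, Ka and ΔH. Peptide-into-buffer injections gave dilution heat.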

factor of increase of binding by the presence of Ca2+ [1]: 5
factor of reduction of binding by phosphorylation at T138 [2]: 10
factor of reduction of binding by the T138D phosphomimetic mutation [3]: 4
factor of decrease of affinity by the T138D mutation (C-HsCen1-T138D): 2
factor of reduction of affinity by the T138D mutation (C-HsCen2-T138D; absence of Ca2+): 3
factor of reduction of affinity by the T138D mutation (C-HsCen2-T138D; presence of Ca2+): 2
factor of reduction of affinity by the S158D mutation (C-HsCen2-S158D): 3.7
factor of reduction of affinity by the T138D-S158D double mutation (C-HsCen2 T138D-S158D; absence of Ca2+): 9
factor of reduction of affinity by the T138D-S158D double mutation (C-HsCen2 T138D-S158D; presence of Ca2+): 2
Substance: 846-NWKLLAKGLLIRERLKR-863 [P17-XPC]

Ka [4]: 4.55e+06 M⁻¹
dH [4]: -30.2 kcal/mol
Ka [5]: 430000 M⁻¹
dH [5]: -32.6 kcal/mol
Ka [6]: 3.34e+07 M⁻¹
dH [6]: -23.6 kcal/mol
Ka [7]: 9.03e+06 M⁻¹
Substance: P17-XPC, 17-residue peptide of human XPC

factor of decrease of affinity by the T138E mutation (C-HsCen1-T138E): 7
Substance: 325-MAVATGSWDSFLKIWN-340 [Trd]
